Assay results as given in ChEMBL document CHEMBL3091449, “Synthesis and antimicrobial profile of N-substituted imidazolium oximes and their monoquaternary salts against multidrug resistant bacteria” (2013).

Key:
Type in all cases: functional
Staphylococcus aureus [1] = assay: Antibacterial activity against Staphylococcus aureus ATCC 25923 assessed as diameter of zone of inhibition at 250 ug/disc after 24 hrs by disc diffusion method; details: ATCC 25923, 24 h, read-out: DIZ
Outline: (§1)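 Bacteria were grown overnight at 37 °C in TSB to about 10^6 cfu/mL, and 100 µL was spread on Mueller Hinton agar. Sterile 6 mm discs were each loaded with 25 µL of a 10 mg/mL stock in 96% ethanol, giving 250 µg/disc. Ethanol served as the negative control. Plates were incubated 24 h at 37 °C. Inhibition zone diameter was measured including the disc, in triplicate, as mean ± SE.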

Aeromonas hydrophila [2] = assay: Antibacterial activity against Aeromonas hydrophila FNSST 014 assessed as diameter of zone of inhibition at 250 ug/disc after 24 hrs by disc diffusion method; details: FNSST 014, 24 h, read-out: DIZ; outline: as §1
Aeromonas hydrophila [3] = assay: Antibacterial activity against Aeromonas hydrophila FNSST 014 after 18 to 24 hrs by two-fold broth microdilution assay
Outline: (§2)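 CLSI two-fold broth microdilution was used. Compounds were dissolved in DMSO, brought to 10 mg/mL in medium, then serially diluted in Mueller Hinton broth over 400–0.09 µg/mL. Overnight MHB cultures were diluted to 10^6 CFU/mL, and 10 µL was added per well. Plates were incubated 18–24 h at 37 °C, then 0.2 mg/mL INT was added for 30 min at 37 °C. MIC was the lowest concentration with no visible growth or pink colour, triplicate.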

Clostridium perfringens [4] = assay: Antibacterial activity against Clostridium perfringens FNSST 4999 after 18 to 24 hrs by two-fold broth microdilution assay
Outline: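 CLSI two-fold broth microdilution. Compounds dissolved in DMSO, 10 mg/mL stock, serially diluted to 400–0.09 µg/mL in Mueller Hinton broth. Wells inoculated with 10^6 CFU/mL bacteria and incubated 18–24 h at 37 °C. 0.2 mg/mL INT added for 30 min. MIC taken as the lowest concentration with no visible growth or pink colour. Triplicate.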

Enterococcus faecalis [5] = assay: Antibacterial activity against Enterococcus faecalis ATCC 29212 assessed as diameter of zone of inhibition at 250 ug/disc after 24 hrs by disc diffusion method; details: ATCC 29212, 24 h, read-out: DIZ; outline: as §1
Escherichia coli [6] = assay: Antibacterial activity against Escherichia coli FNSST 982 after 18 to 24 hrs by two-fold broth microdilution assay; outline: as §2
Bacillus cereus [7] = assay: Antibacterial activity against Bacillus cereus ATCC 11778 assessed as diameter of zone of inhibition at 250 ug/disc after 24 hrs by disc diffusion method; details: ATCC 11778, 24 h, read-out: DIZ; outline: as §1
Escherichia coli [8] = assay: Ratio of gentamicin MIC to compound MIC for Escherichia coli FNSST 982
Pseudomonas aeruginosa [9] = assay: Antibacterial activity against Pseudomonas aeruginosa FNSST 982 assessed as diameter of zone of inhibition at 250 ug/disc after 24 hrs by disc diffusion method; details: FNSST 982, 24 h, read-out: DIZ; outline: as §1
Pseudomonas aeruginosa [10] = assay: Antibacterial activity against Pseudomonas aeruginosa FNSST 982 after 18 to 24 hrs by two-fold broth microdilution assay; outline: as §2
Escherichia coli [11] = assay: Antibacterial activity against Escherichia coli FNSST 982 assessed as diameter of zone of inhibition at 250 ug/disc after 24 hrs by disc diffusion method; details: FNSST 982, 24 h, read-out: DIZ; outline: as §1
Bacillus cereus [12] = assay: Antibacterial activity against Bacillus cereus ATCC 11778 after 18 to 24 hrs by two-fold broth microdilution assay; outline: as §2
Staphylococcus aureus [13] = assay: Antibacterial activity against Staphylococcus aureus ATCC 25923 after 18 to 24 hrs by two-fold broth microdilution assay; outline: as §2
Klebsiella pneumoniae [14] = assay: Antibacterial activity against Klebsiella pneumoniae FNSST 011 after 18 to 24 hrs by two-fold broth microdilution assay; outline: as §2
Clostridium perfringens [15] = assay: Antibacterial activity against Clostridium perfringens FNSST 4999 assessed as diameter of zone of inhibition at 250 ug/disc after 24 hrs by disc diffusion method; details: FNSST 4999, 24 h, read-out: DIZ
Outline: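 Disc diffusion per CLSI: 100 µL of 10^6 cfu/mL bacterial suspension spread on Mueller Hinton agar. 6 mm discs loaded with 25 µL of 10 mg/mL compound stock in 96% ethanol (250 µg/disc); ethanol as negative control. Incubated 24 h at 37 °C. Inhibition zone diameter measured in mm including the disc, triplicate, reported as mean ± SE.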

Aspergillus fumigatus = assay: Antifungal activity against Aspergillus fumigatus FNSST 3833 assessed as diameter of zone of inhibition at 250 ug/disc after 72 hrs by disc diffusion method; details: FNSST 3833, 72 h, read-out: DIZ
Outline: (§3)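 Fungi were grown overnight at 30 °C in Sabouraud dextrose broth to 10^4 cfu/mL, and 100 µL was spread on Sabouraud dextrose agar. 6 mm discs carried 250 µg (25 µL of a 10 mg/mL stock in 96% ethanol), with ethanol as the negative control. Incubation was at 30 °C for 48 h (yeast) or 72 h (molds). Zone diameter was read including the disc, in triplicate, mean ± SE.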

Talaromyces funiculosus = assay: Antifungal activity against Penicillium funiculosum FNSST 3724 assessed as diameter of zone of inhibition at 250 ug/disc after 72 hrs by disc diffusion method; details: FNSST 3724, 72 h, read-out: DIZ; outline: as §3
Candida albicans = assay: Antifungal activity against Candida albicans ATCC 10231 assessed as diameter of zone of inhibition at 250 ug/disc after 48 hrs by disc diffusion method; details: ATCC 10231, 48 h, read-out: DIZ; outline: as §3
Klebsiella pneumoniae [16] = assay: Antibacterial activity against Klebsiella pneumoniae FNSST 011 assessed as diameter of zone of inhibition at 250 ug/disc after 24 hrs by disc diffusion method; details: FNSST 011, 24 h, read-out: DIZ; outline: as §1
Enterococcus faecalis [17] = assay: Antibacterial activity against Enterococcus faecalis ATCC 29212 after 18 to 24 hrs by two-fold broth microdilution assay; outline: as §2
Pseudomonas aeruginosa [18] = assay: Ratio of gentamicin MIC to compound MIC for Pseudomonas aeruginosa FNSST 982
Pseudomonas aeruginosa [19] = assay: Ratio of cefotaxime MIC to compound MIC for Pseudomonas aeruginosa FNSST 982

Structure (SMILES) | zone of inhibition at 250 µg/disc (Staphylococcus aureus [1]) [mm] | zone of inhibition at 250 µg/disc (Aeromonas hydrophila [2]) [mm] | MIC (Aeromonas hydrophila [3]) [mg/L] | MIC (Clostridium perfringens [4]) [mg/L] | zone of inhibition at 250 µg/disc (Enterococcus faecalis [5]) [mm] | MIC (Escherichia coli [6]) [mg/L] | zone of inhibition at 250 µg/disc (Bacillus cereus [7]) [mm] | Ratio (Escherichia coli [8]) | zone of inhibition at 250 µg/disc (Pseudomonas aeruginosa [9]) [mm] | MIC (Pseudomonas aeruginosa [10]) [mg/L] | zone of inhibition at 250 µg/disc (Escherichia coli [11]) [mm] | MIC (Bacillus cereus [12]) [mg/L] | MIC (Staphylococcus aureus [13]) [mg/L] | MIC (Klebsiella pneumoniae [14]) [mg/L] | zone of inhibition at 250 µg/disc (Clostridium perfringens [15]) [mm] | zone of inhibition at 250 µg/disc (Aspergillus fumigatus) [mm] | zone of inhibition at 250 µg/disc (Talaromyces funiculosus) [mm] | zone of inhibition at 250 µg/disc (Candida albicans) [mm] | zone of inhibition at 250 µg/disc (Klebsiella pneumoniae [16]) [mm] | MIC (Enterococcus faecalis [17]) [mg/L] | further results
O/N=C/c1n(Cc2ccccc2)cc[n+]1-c1ccccc1.[Br-] | 12.5 | 15.3 | 25 | 25 | 13.3 | 3.12 | 15 | 10 | 14.9 | 25 | 12.3 | 25 | 12.5 | 31.2 | 16.6 | 20.8 | 17.4 | 18.1 | 15.5 | 25 | –
Cc1ccc(-[n+]2ccn(Cc3ccccc3)c2/C=N/O)cc1.[Br-] | 18.4 | 16.6 | 12.5 | 25 | 14.5 | 3.12 | 12.2 | 2.5 | 20.6 | 0.14 | 17.7 | 12.5 | 6.25 | 12.5 | 20.7 | 20.3 | 18.4 | 20.8 | 16.3 | 25 | Ratio (Pseudomonas aeruginosa [18]): 450; Ratio (Pseudomonas aeruginosa [19]): 115
